Screening results from PubChem BioAssay.
CSN deneddyl inh: inhibitors of CSN-mediated cullin deneddylation, primary screen, biochemical, fluorescence polarization, uHTS; inhibition, % at 12.5 µM; AID 651999, 2013; 360,000 compounds, 0.38% hits; COP9 signalosome complex subunit 5 (Homo sapiens), Q92905; Purified CSN, SCF-Nedd8-OG deneddylation;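 active = pattern-corrected inhibition above about 35%, with an unprinted fluorescence ratio check between 0.5 and 1.5, limit read from the data, passing the limit was not always enough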
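Material: human Csn5 produced in HEK293T cells; Input: enzyme 0.24 nM; Reagent: SCFSkp2-Nedd8OG substrate at 10 nM final; Dosing: 12.5 µM compound; Incubation: 90 min reaction at room temperature; Detection: fluorescence polarization of the substrate; Evaluation: % inhibition of substrate cleavage by Csn5; Control set: substrate-only high control, full reaction low control.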
PREPL inh: PREPL enzyme inhibitors, primary screen, biochemical, fluorescence polarization; Prolyl endopeptidase-like (Homo sapiens), Q4J6C6; recombinant PREPL, fluorescence polarization activity-based probe; inhibition, % at 5.96 µM; 320,000 compounds, 0.68% hits; AID 2751, 2010; in the data active = inhibition above about 43%
HNF4A DNA FP: change in binding of human HNF4A to DNA, primary screen, biochemical, fluorescence polarization, FITC-DNA | Hepatocyte nuclear factor 4-alpha (Homo sapiens), P41235 | 1 h | activity change, % at 10 µM | 360,000 compounds, 0.3% hits | AID 1224865, 2016; in the data active = activity change above about 30%, passing the limit was not always enough
Rpn11 block: Rpn11 (PSMD14) deubiquitinase inhibitors, primary screen, biochemical, fluorescence polarization, uHTS; human 26S proteasome, Ub4-pepOG fluorescence polarization; 20S core pre-blocked with epoxomicin; inhibition, % at 20 µM; 360,000 compounds, 0.59% hits; 26S proteasome non-ATPase regulatory subunit 14 (Homo sapiens), O00487;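 active = inhibition at 20 µM, scaled to each plate's controls, above about 33%, limit read from the data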
Target sequence (O00487 whole entry, looked up): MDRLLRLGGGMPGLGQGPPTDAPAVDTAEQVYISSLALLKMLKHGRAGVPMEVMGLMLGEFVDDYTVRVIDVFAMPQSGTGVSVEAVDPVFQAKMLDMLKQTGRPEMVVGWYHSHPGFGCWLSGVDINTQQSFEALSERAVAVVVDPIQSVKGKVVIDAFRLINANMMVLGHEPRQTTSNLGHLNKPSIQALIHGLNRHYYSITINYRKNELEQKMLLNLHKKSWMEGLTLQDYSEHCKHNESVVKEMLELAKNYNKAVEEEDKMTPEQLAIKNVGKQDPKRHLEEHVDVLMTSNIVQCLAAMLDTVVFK
Neddylation inh: inhibitors of cullin neddylation, primary screen, biochemical, TR-FRET, uHTS, NAE and Ubc12; NEDD8-conjugating enzyme Ubc12 (Homo sapiens) + NEDD8-activating enzyme E1 regulatory …; inhibition, % at 25 µM; 360,000 compounds, 0.58% hits; AID 651699, 2012; in the data active = inhibition above about 36%
TbMetRS inhib: T. brucei MetRS inhibitors, primary screen, biochemical, luminescence. inhibition, % at 11.9 µM. methionyl-tRNA synthetase (Trypanosoma brucei brucei). purified T. brucei MetRS, ATP depletion, Kinase-Glo luminescence. AID 624268, 2012. 360,000 compounds, 0.4% hits;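 active = inhibition above a per-plate cutoff of the control wells' mean inhibition plus 3 SD, cut at about 5.5% in these data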
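System: purified T. brucei MetRS enzyme / Detection: Kinase-Glo luciferase luminescence reporting remaining unconsumed ATP / Medium: HEPES buffer with MgCl2, KCl, DTT, spermine, BSA, pyrophosphatase / Replication: singlicate, one well per compound / Evaluation: percent inhibition relative to median high and low control wells / Schedule: 2 h aminoacylation at 25 °C after 15 min preincubation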
Rpn11 confirm: Rpn11 (PSMD14) deubiquitinase inhibitors, confirmation, biochemical, fluorescence polarization, single concentration. shares compounds with Rpn11 block. 1,900 compounds, 29% hits. purified human 26S proteasome, Ub4-pepOG fluorescence polarization; proteasome pretreated with epoxomicin. inhibition, % at 20 µM
MMP-2 inh: MMP-2 enzyme inhibition, confirmation, counter-screen for RPN11 inhibitor project, biochemical, fluorescence, single concentration. 1,900 compounds, 4% hits. shares compounds with Rpn11 block. inhibition, % at 20 µM. recombinant MMP-2, FRET peptide cleavage fluorescence. AID 602330, 2012;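 also: human MMP-2 activated beforehand with APMA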
Thrombin inh: bovine thrombin protease inhibition, confirmation, counter-screen for Rpn11 inhibitor project, biochemical, fluorescence polarization, single concentration. shares compounds with Rpn11 block. bovine thrombin cleavage of Ub4-pepOG. inhibition, % at 20 µM. 1,900 compounds, 13% hits. AID 602333, 2012;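 active = mean inhibition at least 40% at 20 µM, or signal 3 deviations below plate average, so some actives read negative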
A number is an active result; 0 = inactive; - = no result shown. Sampled rows, rich in hits. Any-hit rate of the full collection: about 2.4%. Rule as the data show it, unless noted: active = inhibition above about 40%; inactive = the rest.

SMILES	CSN deneddyl inh	PREPL inh	HNF4A DNA FP	Rpn11 block	Neddylation inh	TbMetRS inhib	Rpn11 confirm	MMP-2 inh	Thrombin inh
CCOC1=C2[C@H](c3ccccc3)N(S(=O)(=O)c3ccc(C)cc3)C(C(C)(C)C)[C@H]2C(C#N)(C#N)C(C#N)(C#N)C1 (stereo partly specified)	0	-	0	0	0	0	-	-	-
Cc1noc(C)c1-c1ccc(C(=O)N2CCN(C)CC2)c2occc12	0	-	0	0	0	0	-	-	-
CC1Oc2ccccc2C=C1/C=N/NC(=O)c1ccccc1 (stereo unspecified)	0	0	0	0	-	0	-	-	-
Cc1nc(N2CCCCC2)nc(N2CCCCC2)c1C=O	0	0	0	58.1	0	0	0	0	0
CC(=O)C1=C(O)C(=CC=Cc2ccccc2)OC1=O	0	-	59.6	41.0	0	0	42.5	0	0
COc1cc2c(C#CCCCO)c(-c3ccc(C#N)cc3)oc(=O)c2cc1OC	0	0	0	0	-	0	-	-	-
COc1ccc(CN(C(=S)Nc2ccccc2)C2CC(=O)N(c3ccc(F)cc3)C2=O)cc1 (stereo unspecified)	0	0	0	0	0	0	-	-	-
COC(=O)c1sc(N2C(=O)C(O)=C(C(=O)c3ccc(C)o3)C2c2cccs2)nc1C (stereo unspecified)	0	0	0	48.6	0	0	0	0	0
O=C(Cc1ccccc1)NN1C(=O)/C(=C/c2ccc(C(=O)O)cc2)SC1=S	0	0	0	0	0	0	-	-	-
Cc1ccc(C(O)c2ncc(-c3ccccc3Cl)[nH]2)cc1F (stereo unspecified)	0	-	0	0	0	0	-	-	-
Oc1c(CN2CCOCC2)cc(CN2CCOCC2)cc1CN1CCOCC1	0	-	0	43.5	0	0	0	0	0
CC(C)NC(=O)c1cc2c(=O)n3ccccc3nc2s1	0	0	0	0	0	0	-	-	-
CCOC(=O)c1cc2c(c(CSc3nc4ccccc4c(=O)n3Cc3ccco3)c1)OCOC2	0	0	0	51.8	0	0	0	0	0
Cc1oc(-c2ccc(Cl)cc2)nc1CN1CCC(C(=O)NCCCN2CCCC(C)C2)CC1 (stereo unspecified)	0	0	0	0	0	0	-	-	-
C=CCN1c2ccc(Br)cc2C(=O)CS1(=O)=O	0	0	0	0	0	0	-	-	-
COc1cc(/C=C2\SC(N)=NC2=O)cc(Cl)c1O	0	0	0	114	0	0	76	0	57
CC(=O)c1ccc(-c2cccc(-c3cc(=O)oc4ccc(C(C)(C)C)cc34)c2)cc1	0	-	0	0	0	0	-	-	-
COc1ccc(C(=O)c2c(N)sc3c2CCN(C(=O)OC(C)(C)C)C3)cc1	0	0	0	44.6	0	0	0	0	0
NC(=O)C1CCN(C(=O)c2cccc3ccccc23)CC1	0	0	0	0	0	0	-	-	-
COc1ccc(-c2ccc(SCC(=O)NCc3ccco3)nn2)cc1	0	0	0	0	0	0	-	-	-
Cn1c(=O)c2cc(S(=O)(=O)NC(C(=O)Nc3cccc(F)c3)c3ccccc3)ccc2n(C)c1=O (stereo unspecified)	0	0	0	46.8	0	0	71.5	0	0
COc1nc(-c2ccccc2)ccc1-c1noc(-c2cccs2)n1	0	0	0	46.0	0	0	0	0	0
